Screening data as filed in PubChem BioAssay.
RAM inhibit: yeast RAM network inhibition. 190,000 compounds, 1.8% hits. inhibition, % at 50 µM. S. cerevisiae dse1pr::URA3 reporter, 5-FOA growth OD615, 2 d; analog-sensitive cbk1-as2 kinase mutant strain;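 active = inhibition above a set limit, 3 SD over mean compound inhibition, cut at about 8.4% in these data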;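 also: inhibition rescues growth on 5-FOA so higher OD means more RAM inhibition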
INS promoter inh: TRM-6 insulin promoter activity inhibition; TRM-6 cells, insulin promoter-eGFP reporter, imaging; reporter expression induced with tamoxifen; inhibition, % at 2 µM; 130,000 compounds, 0.9% hits; AID 1273;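 active = inhibition above the mean plus 3 SD, with well images judged a real hit on visual review, cut at about 60% in these data, passing the limit was not always enough; inconclusive = inhibition over the cutoff but images rejected on review; inactive = inhibition not above the cutoff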
Yeast lifespan up: extends the lifespan of yeast. S. cerevisiae growth with nicotinamide, OD615; deaD strain in restrictive glucose medium. inhibition of the nicotinamide effect, % at 10 µM. 130,000 compounds, 0.68% hits;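 active = inhibition above a set limit, placed 3 SD over the median of all compounds, cut at about 26% in these data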
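Measured by: optical density (absorbance) at 615 nm; System: modified budding yeast, DeaD strain; Medium: restrictive CSMM-D dextrose medium; Timing: 4 h preincubation then 48 h treatment at 30 °C.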
Ins promoter up: MIN6 insulin promoter up-regulation | MIN6 insulin promoter-GFP reporter, high-content imaging; hits give high values | z-score at 5 µM | 190,000 compounds, 0.3% hits | AID 1625;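 active = z-score above 3 at 5 µM with at least 500 cells counted in the well; inconclusive = wells under 500 cells, flagged as cytotoxic or low count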
BB579 growth dn: chemicals that inhibit yeast BB579 growth in restrictive medium (lifespan-shortening candidates) | inhibition, % at 10 µM | S. cerevisiae BB579 growth, OD615, 48 h | 140,000 compounds, 0.51% hits;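 active = inhibition above a set limit, 3 SD over the mean compound inhibition, cut at about 44% in these data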
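System: Saccharomyces cerevisiae DeaD strain BB579, replicative lifespan model yeast. Buffer or medium: restrictive glucose-based CSMM-D medium. Doses: one dose, 10 µM compound with 0.25% DMSO. Timing: 4 h preincubation and 48 h exposure at 30 °C. Detection: turbidity as optical density at 615 nm. Benchmarks: amphotericin B 10 µg/mL, positive.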
Each line names hits and unclear results; the compound was inactive in the other large screens. The list is not random: actives were taken first. Their share in the collection is about 3%.

O=C(NC1CCCC1)C1c2ccccc2C(=O)N1CCCN1CCOCC1 (stereo not given)	INS promoter inh 60.0
CCn1cc([N+](=O)[O-])c(C(=O)N2N=C(c3ccc4ccccc4c3)CC2c2ccccc2O)n1 (stereo not given)	none (no result: Yeast lifespan up, Ins promoter up)
CN(C(=S)NC(=O)Cc1ccccc1)c1ccccc1	none (no result: Yeast lifespan up, BB579 growth dn)
Cc1nccn1CC(=O)N/N=C/c1cccs1	none (no result: RAM inhibit, INS promoter inh, Yeast lifespan up, BB579 growth dn)
O=C(Nc1ccccc1N1CCOCC1)c1cccnc1Cl	none (no result: Yeast lifespan up, BB579 growth dn)
O=C(CN1CCN(c2ccc([N+](=O)[O-])cc2)CC1)Nc1ccccn1	none
O=C(Cc1ccc(Br)cc1)Nc1cccc(-c2cn3c(n2)SCC3)c1	none (no result: Yeast lifespan up, BB579 growth dn)
CCC(=O)OCC(=O)Nc1cc(C)c(C)cc1[N+](=O)[O-]	none (no result: INS promoter inh)
CN1CCN(NC(=O)c2cc(S(=O)(=O)Nc3ccc(Cl)cc3)ccc2Cl)CC1	none (no result: RAM inhibit, INS promoter inh, Yeast lifespan up, BB579 growth dn)
COCCNC(=O)CN(Cc1cccs1)C(=O)CCC(=O)Nc1nccs1	none (no result: Yeast lifespan up, BB579 growth dn)
O=C(NCc1cccs1)c1cc(-c2ccncc2)nc2ccc(Br)cc12	none (no result: INS promoter inh, Yeast lifespan up, BB579 growth dn)
CCN(CC)S(=O)(=O)c1cccc(-c2nnc(-c3ccc(C)cc3)o2)c1	none
COCCCNc1nc2ccccc2nc1NS(=O)(=O)c1ccc(C)cc1C	none (no result: RAM inhibit, INS promoter inh, Yeast lifespan up, BB579 growth dn)
NC1=NC(=O)/C(=C/c2cn(CCC(=O)O)nc2-c2ccc(Cl)cc2)S1	RAM inhibit 8.6
N#C/C(=C(/O)c1ccc(C(=O)c2ccccc2)cc1)c1nc2ccccc2[nH]1	none (no result: RAM inhibit, INS promoter inh, Yeast lifespan up, BB579 growth dn)
CCc1nnc(N2C(=O)c3ccc(Oc4ccc([N+](=O)[O-])cc4)cc3C2=O)s1	Yeast lifespan up 52 (no result: INS promoter inh)
COc1cc(OC)nc(-n2ncc(Br)c(Br)c2=O)n1	Yeast lifespan up 38.3, Ins promoter up inconclusive (no result: INS promoter inh)
O=C(COc1ccccc1-c1ccccc1)N/N=C/c1ccncc1	none (no result: INS promoter inh, Yeast lifespan up, BB579 growth dn)
COc1cc(-c2cc(C(=O)Nc3ccc(N4CCOCC4)cc3)c3ccccc3n2)cc(OC)c1OC	none (no result: RAM inhibit, INS promoter inh, Yeast lifespan up, BB579 growth dn)
Clc1ccc(NNc2ccnc3cc(Cl)ccc23)cc1	none
CCC(=C(c1ccc(OC)cc1)c1ccc(OC)cc1)c1cn(CC(O)CN2CCN(C)CC2)c2ccccc12 (stereo not given)	BB579 growth dn 94.9
NC(=O)CSC1=Nc2ccccc2C2=NC(c3ccccc3)C(=O)N12 (stereo not given)	INS promoter inh 78.6 (no result: Yeast lifespan up, BB579 growth dn)
CCc1ccc(C(=O)/C=C/c2ccc([N+](=O)[O-])o2)cc1	Yeast lifespan up 46
O=C(O)C1CC=CCC1C(=O)Nc1cccc([N+](=O)[O-])c1 (stereo not given)	RAM inhibit 9.6 (no result: INS promoter inh, Yeast lifespan up, BB579 growth dn)
O=[N+]([O-])c1cc(Cl)cc(C2=NCCN2)c1	INS promoter inh 79
Cc1ccc2nc(CSc3nnc(Nc4ccccc4F)s3)cc(=O)n2c1	none
Cc1ccc(S(=O)(=O)N(C)C)cc1NC(=O)COC(=O)/C=C/c1ccc2c(c1)OCO2	RAM inhibit 9.3 (no result: Yeast lifespan up, BB579 growth dn)
COc1cccc(-c2csc3nc[nH]c(=O)c23)c1	INS promoter inh 89
COc1cc(C(=O)Nc2cccc(-c3nc4cc(C)ccc4o3)c2)cc(OC)c1OC	RAM inhibit 8.7, INS promoter inh 71
COc1cccc(NC(=O)COC(=O)/C=C/c2ccc(Cl)cc2Cl)c1	none
CC(NC(=O)COC(=O)C1CSC2(C)CCC(=O)N12)C12CC3CC(CC(C3)C1)C2 (stereo not given)	none (no result: INS promoter inh, Yeast lifespan up, BB579 growth dn)
CC(=O)Nc1ccc(N2CCc3c(C)c(C#N)c4nc5ccccc5n4c32)cc1	Ins promoter up 3.8
Oc1ccc(-c2[nH]nc(-c3ccccc3)c2-c2nc3ccccc3[nH]2)cc1	none
Cc1ccc(C)c(N2CCN(c3cnn(-c4nc5ccccc5s4)c(=O)c3Cl)CC2)c1	RAM inhibit 9.1
Cc1ccc(S(=O)(=O)N(C)C)cc1NC(=O)COC(=O)/C=C/c1cnc2ccccc2n1	RAM inhibit 8.9 (no result: Yeast lifespan up, BB579 growth dn)
O=C(O)c1cc(-c2cccs2)nc2cc3c(cc12)OCCO3	INS promoter inh 85.7 (no result: Ins promoter up)
COC(=O)c1cc(OC)c(OC)cc1NC(=O)Nc1cccc(C(C)=O)c1	none (no result: INS promoter inh, Yeast lifespan up, BB579 growth dn)
O=C1c2ccccc2-c2onc3c(Oc4ccccc4)cc(O)c1c23	Yeast lifespan up 92
O=C(Nc1cc(C(F)(F)F)cc(C(F)(F)F)c1)Nc1cnn(-c2ccc([N+](=O)[O-])cc2)c1C(F)(F)F	none (no result: RAM inhibit, INS promoter inh, Yeast lifespan up, BB579 growth dn)
CC(C)(C)NC(=O)C(c1ccco1)N(C(=O)Cn1nnc(-c2ccc(F)cc2)n1)c1cccc(F)c1 (stereo not given)	RAM inhibit 9.2 (no result: INS promoter inh, Ins promoter up)
COc1cccc2sc(/N=C/N(C)C)nc12	none (no result: RAM inhibit, INS promoter inh, Yeast lifespan up, BB579 growth dn)
C/C(=N\OC(=O)c1ccc(F)cc1)c1sc(-c2ccccc2)nc1C	none
O=C(Nc1cccc(C(=O)O)c1)/C(=C/c1ccc([N+](=O)[O-])cc1)NC(=O)c1ccccc1	RAM inhibit 9.9 (no result: INS promoter inh, Yeast lifespan up, BB579 growth dn)
O=C(Nc1ccc(Cl)cc1)Nc1cc(S(=O)(=O)N2CCOCC2)ccc1N1CCCC1	RAM inhibit 9.3
CCOC(=O)c1ccc(NC(=O)COc2ccc(S(=O)(=O)NC(C)CC)cc2)cc1 (stereo not given)	Ins promoter up 3.1
